Measured values: ChEMBL document CHEMBL4602630, “Synthesis and cytotoxicity evaluation of glycosidic derivatives of lawsone against breast cancer cell lines” (Bioorg Med Chem Lett, 2020)

How the values were obtained:
[1] = Cytotoxicity against human HGF cells assessed as redution in cell viability incubated for 72 hrs by SRB assay; type: cell-based
Method in brief: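 Non-tumour human HGF cells were obtained under UFSC ethics approval 021/2009 and kept at 37°C, 5% CO2, humidified, with 10% FBS. Compounds were tested on 1x10^4 cells/well by sulforhodamine B assay. IC50 came from a nonlinear variable-slope fit of log concentration vs normalized response.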

[2] = tested on: SK-BR-3; test: Cytotoxicity against HER2-positive human SKBR3 cells assessed as redution in cell viability incubated for 72 hrs by SRB assay; type: functional, cell-based; conditions: SK-BR-3, 72 h
[3] = tested on: MDA-MB-231; test: Cytotoxicity against triple-negative human MDA-MB-231 cells assessed as redution in cell viability incubated for 72 hrs by SRB assay; type: functional, cell-based; conditions: MDA-MB-231, 72 h
Method in brief: (§1)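 Breast tumour lines from ATCC, each in its own medium with 10% FBS: SKBR-3 (HER2+) in McCoy's 5A; MCF-7 (ER+) in MEM plus 0.01 mg/mL human recombinant insulin; MDA-MB-231 (triple-negative) in DMEM. Cells were kept at 37°C, 5% CO2, humidified. Compounds were tested on 1x10^4 cells/well by sulforhodamine B assay. IC50 came from a nonlinear fit of log concentration vs normalized response (variable slope).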

[4] = tested on: MCF7; test: Cytotoxicity against ER-positive human MCF7 cells assessed as redution in cell viability incubated for 72 hrs by SRB assay; type: functional, cell-based; conditions: MCF7, 72 h; method in brief: as §1
[5] = Selectivity index, ratio of IC50 for human HGF cells to IC50 for SKBR3 cells; type: toxicity; conditions: HGF cells versus SKBR3 cells, read-out: Ratio IC50
[6] = Selectivity index, ratio of IC50 for human HGF cells to IC50 for MCF7 cells; type: toxicity; conditions: HGF cells versus MCF7 cells, read-out: Ratio IC50
[7] = Selectivity index, ratio of IC50 for human HGF cells to IC50 for MDA-MB-231 cells; type: toxicity; conditions: HGF cells versus MDA-MB-231 cells, read-out: Ratio IC50

CC(=O)OC[C@H]1O[C@@H](n2cc(COC3=CC(=O)c4ccccc4C3=O)nn2)[C@H](OC(C)=O)[C@@H](OC(C)=O)[C@@H]1OC(C)=O
IC50 [1]: 17.7 µM | IC50 [2]: 0.78 µM | IC50 [3]: 14 µM | IC50 [4]: 3.33 µM | selectivity ratio [5]: 22

CC(=O)O[C@H]1[C@H](OC(C)=O)[C@@H](OC2=CC(=O)c3ccccc3C2=O)O[C@@H](C)[C@H]1OC(C)=O
IC50 [1]: > 50 µM | IC50 [2]: 2.41 µM | IC50 [3]: 8.65 µM | IC50 [4]: 5.02 µM

C[C@@H]1O[C@H](n2cc(COC3=CC(=O)c4ccccc4C3=O)nn2)[C@@H](O)[C@H](O)[C@@H]1O
IC50 [1]: > 50 µM | IC50 [2]: > 50 µM | IC50 [3]: > 50 µM | IC50 [4]: > 50 µM

CC(=O)OC[C@H]1O[C@H](OC2=CC(=O)c3ccccc3C2=O)[C@H](OC(C)=O)[C@@H](OC(C)=O)[C@@H]1OC(C)=O
IC50 [1]: 20.2 µM | IC50 [2]: 2.11 µM | IC50 [3]: 8.29 µM | IC50 [4]: 3.52 µM

CC(=O)O[C@H]1[C@H](OC(C)=O)[C@H](OC2=CC(=O)c3ccccc3C2=O)O[C@@H](C)[C@H]1OC(C)=O
IC50 [1]: 19.8 µM | IC50 [2]: 9.52 µM | IC50 [3]: 18.2 µM | IC50 [4]: 11 µM

CC(=O)OC[C@H]1O[C@H](OC2=CC(=O)c3ccccc3C2=O)[C@H](OC(C)=O)[C@@H](OC(C)=O)[C@H]1OC(C)=O
selectivity ratio [6]: 8 | IC50 [1]: 35.7 µM | selectivity ratio [7]: 4 | IC50 [2]: 2.51 µM | IC50 [3]: 9.18 µM | IC50 [4]: 4.58 µM

COc1cccc2c1C(=O)c1c(O)c3c(c(O)c1C2=O)C[C@@](O)(C(=O)CO)C[C@@H]3O[C@H]1C[C@H](N)[C@H](O)[C@H](C)O1 [DOXORUBICIN]
IC50 [1]: > 50 µM | IC50 [4]: 0.38 µM

CC(=O)OC[C@H]1O[C@@H](n2cc(COC3=CC(=O)c4ccccc4C3=O)nn2)[C@H](OC(C)=O)[C@@H](OC(C)=O)[C@H]1OC(C)=O
IC50 [1]: 27.6 µM | IC50 [2]: 1.27 µM | IC50 [3]: 16.7 µM | IC50 [4]: 4.22 µM | selectivity ratio [5]: 22

O=C1C=C(OCc2cn([C@@H]3O[C@H](CO)[C@@H](O)[C@H](O)[C@H]3O)nn2)C(=O)c2ccccc21
IC50 [1]: > 50 µM | IC50 [2]: 34.7 µM | IC50 [3]: > 50 µM | IC50 [4]: 38.9 µM

O=C1C=C(O)C(=O)c2ccccc21 [LAWSONE]
IC50 [1]: > 50 µM | IC50 [2]: > 50 µM | IC50 [3]: > 50 µM | IC50 [4]: > 50 µM

CC(=O)N[C@@H]1[C@@H](OC(C)=O)[C@H](OC(C)=O)[C@@H](COC(C)=O)O[C@H]1n1cc(COC2=CC(=O)c3ccccc3C2=O)nn1
IC50 [1]: > 50 µM | IC50 [2]: 17 µM | IC50 [3]: > 50 µM | IC50 [4]: 28.9 µM

CC(=O)OC[C@H]1O[C@@H](OC2=CC(=O)c3ccccc3C2=O)[C@H](OC(C)=O)[C@@H](OC(C)=O)[C@H]1OC(C)=O
IC50 [1]: 34.6 µM | IC50 [2]: 8.86 µM | IC50 [3]: 13.3 µM | IC50 [4]: 13.6 µM

CC(=O)N[C@H]1[C@H](OC2=CC(=O)c3ccccc3C2=O)O[C@H](COC(C)=O)[C@@H](OC(C)=O)[C@@H]1OC(C)=O
IC50 [1]: > 50 µM | IC50 [2]: 8.3 µM | IC50 [3]: 27.6 µM | IC50 [4]: 16.3 µM

CC(=O)OC[C@H]1O[C@@H](OC2=CC(=O)c3ccccc3C2=O)[C@H](OC(C)=O)[C@@H](OC(C)=O)[C@@H]1OC(C)=O
IC50 [1]: 19.1 µM | IC50 [2]: 2.96 µM | IC50 [3]: 12.6 µM | IC50 [4]: 4.76 µM

CC(=O)N[C@@H]1[C@@H](O)[C@H](O)[C@@H](CO)O[C@H]1n1cc(COC2=CC(=O)c3ccccc3C2=O)nn1
IC50 [1]: > 50 µM | IC50 [2]: > 50 µM | IC50 [3]: > 50 µM | IC50 [4]: > 50 µM

CC(=O)N[C@H]1[C@@H](OC2=CC(=O)c3ccccc3C2=O)O[C@H](COC(C)=O)[C@@H](OC(C)=O)[C@@H]1OC(C)=O
IC50 [1]: 40.2 µM | IC50 [2]: 3.41 µM | IC50 [3]: 19.8 µM | IC50 [4]: 6.59 µM

O=C1C=C(OCc2cn([C@@H]3O[C@H](CO)[C@H](O)[C@H](O)[C@H]3O)nn2)C(=O)c2ccccc21
IC50 [1]: > 50 µM | IC50 [2]: > 50 µM | IC50 [3]: > 50 µM | IC50 [4]: > 50 µM

CC(=O)O[C@@H]1[C@H](OC(C)=O)[C@H](C)O[C@H](n2cc(COC3=CC(=O)c4ccccc4C3=O)nn2)[C@H]1OC(C)=O
IC50 [1]: 38.1 µM | IC50 [2]: 3.32 µM | IC50 [3]: 23.4 µM | IC50 [4]: 9.74 µM
